In assay [1] the target is PP1C (Homo sapiens, UniProt P62136). Description: Radiolabeled phosphoprotein substrate confirmation assay. Type of assay: biochemical. The method, boiled down:
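Purified PP1C catalytic subunit (working stock kept at −20 °C in tris with 50% glycerol, 2 mM DTT, 0.1 mg/mL BSA, 2 mM MnCl₂) was assayed in single tubes against [³²P]- or [³³P]-phosphorylase A in HEPES pH 7.0 PP1C buffer (BSA, Triton X-100, DTT, ascorbate, MnCl₂). Liberated labelled orthophosphate was quantified and expressed as percentage of DMF-vehicle control activity; serial dilutions, n = 3.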

The test system of the next assay is PP2AC. To be noted: read-out: IC50, PP2AC; ref [4],[6]; cited from earlier work.
The test system of the next assay is PP4C. To be noted: read-out: IC50, PP4C; ref [4],[6]; cited from earlier work.
Assay [2] concerns PP1C. To be noted: read-out: IC50, PP1C; ref [4],[6]; cited from earlier work.
The subject of assay [3] is PP5C. To be noted: read-out: IC50, PP5C; ref [4],[6]; cited from earlier work.
The target of assay [4] is T1, PP5C (Homo sapiens, UniProt P53041).
T1 sequence (P53041 1-499): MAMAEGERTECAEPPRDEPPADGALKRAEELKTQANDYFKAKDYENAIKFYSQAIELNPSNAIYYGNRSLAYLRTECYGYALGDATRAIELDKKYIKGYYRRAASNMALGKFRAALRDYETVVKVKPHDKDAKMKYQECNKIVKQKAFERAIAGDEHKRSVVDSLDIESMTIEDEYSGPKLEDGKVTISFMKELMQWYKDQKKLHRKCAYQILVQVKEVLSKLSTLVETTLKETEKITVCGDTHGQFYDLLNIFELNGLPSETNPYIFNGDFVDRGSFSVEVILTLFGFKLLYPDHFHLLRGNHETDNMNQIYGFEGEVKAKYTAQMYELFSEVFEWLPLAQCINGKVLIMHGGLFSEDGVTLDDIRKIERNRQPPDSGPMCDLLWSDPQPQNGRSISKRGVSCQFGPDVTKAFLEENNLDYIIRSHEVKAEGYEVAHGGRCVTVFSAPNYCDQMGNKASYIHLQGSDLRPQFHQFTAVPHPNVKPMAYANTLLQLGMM
Description: PP5C OMFP FLINT inhibition assay, 1536-well uHTS format. Type of assay: biochemical.

pIC50: −log10 of the molar value. Where only a bound is given, the exact number is not on record here.

Broadly, the pIC50 is the negative decadic logarithm of the IC50, by convention in mol/L.

PP1C (Homo sapiens, UniProt P62136), sequence (P62136 whole entry): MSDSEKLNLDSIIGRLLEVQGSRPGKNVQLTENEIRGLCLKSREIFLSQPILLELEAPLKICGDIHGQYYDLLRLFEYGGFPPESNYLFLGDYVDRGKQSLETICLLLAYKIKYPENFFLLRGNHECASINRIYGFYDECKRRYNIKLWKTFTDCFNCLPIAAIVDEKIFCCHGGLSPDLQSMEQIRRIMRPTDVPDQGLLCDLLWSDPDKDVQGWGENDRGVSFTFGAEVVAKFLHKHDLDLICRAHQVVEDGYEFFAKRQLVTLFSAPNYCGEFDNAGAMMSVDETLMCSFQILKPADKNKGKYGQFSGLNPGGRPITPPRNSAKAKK

In turn, `COc1ccc(NC(=O)C2C3CCC(O3)C2C(=O)O)c(OC)c1` (stereo not drawn) [SID 93617938, 3-{[(2,4-dimethoxyphenyl)amino]carbonyl}−7-oxabicyclo[2.2.1]heptane-2-carboxylic acid] showed a pIC50 on PP1C [1] of 4.72.

As for `C[C@@](O)(/C=C/[C@H]1CC=CC(=O)O1)[C@@H](C[C@@H](O)\C=C/C=C\C=C\CO)OP(=O)(O)O` [fostriecin], the pIC50 was greater than 8.70 with PP2AC, greater than 8.70 in the assay on PP4C, less than 4.15 in the assay with PP1C [2] and less than 4.15 in the assay on PP5C [3].

Compound `C[C@@]12C(=O)OC(=O)[C@]1(C)[C@H]1CC[C@@H]2O1` [cantharidin] had a negative logarithm of the IC50 (pIC50) against PP5C [4] of 6.28.

(Values after article PMC8041090 (SLAS discovery : advancing life sciences R & D, 2016).)
